Format in all cases: ADME, Microsome
The nature of data set [1]: Metabolic stability in rat liver microsomes assessed as half life. The gist of the method:
(§1)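 Stability in human or rat liver microsomes with compound at 1 µM, from DMSO solution.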

Data set [2] can be described thus: Metabolic stability in human liver microsomes assessed as half life. The gist of the method: as §1
Data set [3] can be described thus: Metabolic stability in human liver microsomes assessed as half life in presence of NADPH. The procedure, abridged: (§2)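 Advanced stability in human or rat liver microsomes run with NADPH, with and without UDPGA, on compound from 1 µM DMSO solution.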
Data set [4] is described as follows: Metabolic stability in rat liver microsomes assessed as half life in presence of NADPH. The procedure, abridged:
as §2

Bounds are passed on as bounds.

For the compound `CC(C)(C)OC(=O)N1CCC[C@H]1C(=O)N1CCC(NS(=O)(=O)c2cc(S(=O)(=O)c3ccccc3)ccc2C(F)(F)F)CC1`, the half-life in data set [1] and in data set [2] was above 1 min throughout.
In the case of `CC(C)(C)CCN1CCC[C@H]1C(=O)N1CCC(NS(=O)(=O)c2cc(S(=O)(=O)c3ccccc3)ccc2C(F)(F)F)CC1`, the half-life was above 8 min in data set [1] and above 5 min in data set [2].
In the same order, the values of `CC(C)(C)CC(=O)N1CCC[C@H]1C(=O)N1CCC(NS(=O)(=O)c2cc(S(=O)(=O)c3ccccc3)ccc2C(F)(F)F)CC1` are above 3 min and above 1 min.
In the case of `O=S(=O)(NC1CCNCC1)c1cc(S(=O)(=O)c2ccccc2)ccc1C(F)(F)F`, the half-life in data set [3] and in data set [4] was above 60 min in each case.
Regarding `CC(C)(C)NC(=O)N1CCC[C@H]1C(=O)N1CCC(NS(=O)(=O)c2cc(S(=O)(=O)c3ccccc3)ccc2C(F)(F)F)CC1`, the half-life in data set [1] was above 3 min; in data set [2] it was above 2 min.

The record behind these values is ChEMBL document CHEMBL1139350, “Modulation of Wnt signaling through inhibition of secreted frizzled-related protein I (sFRP-1) with N-substituted piperidinyl diphenylsulfonyl sulfonamides” (J Med Chem, 2009).
